This note sets out measurements from ChEMBL document CHEMBL3621132, “Discovery of diazepane amide DORAs and 2-SORAs enabled by exploration of isosteric quinazoline replacements” (Bioorg Med Chem Lett, 2015).

For series [1], the species on record is Homo sapiens. In words: Selectivity ratio of IC50 for human orexin 1 receptor Ile408-Val mutant to IC50 for human orexin 2 receptor.
The target in series [2] is T1, Orexin receptor type 2 (Homo sapiens, UniProt O43614).
T1 sequence (O43614 whole entry): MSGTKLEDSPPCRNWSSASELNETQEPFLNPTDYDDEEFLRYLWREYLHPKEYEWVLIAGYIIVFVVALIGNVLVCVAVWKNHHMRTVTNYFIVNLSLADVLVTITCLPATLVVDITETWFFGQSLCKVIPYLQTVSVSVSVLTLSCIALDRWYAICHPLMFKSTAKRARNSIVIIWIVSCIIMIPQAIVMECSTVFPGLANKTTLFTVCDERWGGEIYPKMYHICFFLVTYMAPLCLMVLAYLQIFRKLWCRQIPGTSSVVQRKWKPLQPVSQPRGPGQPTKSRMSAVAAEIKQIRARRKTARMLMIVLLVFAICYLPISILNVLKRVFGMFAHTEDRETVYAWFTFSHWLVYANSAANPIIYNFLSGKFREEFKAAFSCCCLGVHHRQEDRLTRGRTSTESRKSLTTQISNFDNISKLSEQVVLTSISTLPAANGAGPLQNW
Description: Antagonist activity at human orexin 2 receptor expressed in CHO cells assessed as inhibition of orexin-A-induced intracellular calcium level after 60 mins by FLIPR assay. The series is classed as functional, cell-based. (Calcium flux is commonly read through the fluorescence of an indicator in the cells.)

Series [3] in a line: AUC in satellite rat sleep model at 30 mg/kg, po. The format is ADME, organism-based. Particulars: in vivo. In short, it runs like this: (§1)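 Satellite rats from the sleep study were given 30 mg/kg orally as the free base in 20% Vitamin E TPGS in water (n = 3). Plasma AUC, Cmax and Tmax were measured over the sleep experiment.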
Series [4] can be described thus: Tmax in satellite rat sleep model at 30 mg/kg, po. The series is classed as ADME, organism-based. The settings on record: in vivo. In short, it runs like this: as §1
The species entered for series [5] is Rattus norvegicus. Description: Ex vivo receptor occupancy at human OX2R expressed in transgenic rat at plasma concentration of 0.35 uM. The format is functional.
Series [6] has as its system Rattus norvegicus. In words: Anti-insomnia activity in rat sleep model assessed as increase in REM sleep at 30 mg/kg, po up to 2 hrs. The series is classed as functional, organism-based.
Series [7] can be described thus: Clearance in dog at 0.125 mg/kg, iv. The series is classed as ADME, organism-based, Canis lupus familiaris. The settings on record: in vivo. The gist of the method:
(§2)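 Intravenous PK in rat (2 mg/kg) and dog (0.125 or 0.5 mg/kg), vehicle 100% DMSO, n = 2. Clearance, Vdss and half-life were determined.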

Series [8] is described as follows: Cmax in satellite rat sleep model at 30 mg/kg, po. The format is ADME, organism-based. Further details: dose 30 mg/kg, route oral. The settings on record: in vivo. In short, it runs like this:
as §1

Series [9] relates to Rattus norvegicus. Description: Anti-insomnia activity in rat sleep model assessed as reduction of active wake at 30 mg/kg, po up to 2 hrs. The format is functional, organism-based.
For series [10], the system named is Rattus norvegicus. Description: Anti-insomnia activity in rat sleep model assessed as increase in slow wave at 30 mg/kg, po up to 2 hrs. The format is functional, organism-based.
Series [11] concerns the target Orexin receptor type 1 (Homo sapiens) (UniProt O43613). Description: Binding affinity to human orexin 1 receptor expressed in CHO cells after 3 hrs by radioligand binding assay.
The target in series [12] is Orexin receptor type 2 (Homo sapiens) (UniProt O43614). Description: Antagonist activity at human orexin 2 receptor expressed in CHO cells assessed as inhibition of orexin-A-induced intracellular calcium level after 60 mins by FLIPR assay. Particulars: 1 h.
Series [13] has the same target. In words: Binding affinity to human orexin 2 receptor expressed in CHO cells after 3 hrs by radioligand binding assay.
Series [14] in a line: Oral bioavailability in satellite rat sleep model at 30 mg/kg. The format is ADME, organism-based. The settings on record: in vivo. In short, it runs like this:
as §1

Series [15] can be described thus: Cmax in rat at 10 mg/kg, po. The format is ADME, organism-based. Further details: dose 10 mg/kg, route oral. The settings on record: in vivo. In short, it runs like this: (§3)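 Rats were dosed orally at 10 mg/kg in 100% PEG200 (n = 2), as the free base or the hydrochloride salt. AUC, Tmax, Cmax and bioavailability (F) were derived from plasma levels.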
The nature of series [16]: Oral bioavailability in rat at 10 mg/kg. The series is classed as ADME, organism-based. Particulars: in vivo. The gist of the method: as §3
A short description of series [17]: Apparent permeability of the compound assessed […] by cell based assay. The format is physicochemical.
A short description of series [18]: Lipophilicity, log D of the compound by HPLC analysis. The series is classed as physicochemical.
A short description of series [19]: Half life in dog at 0.125 mg/kg, iv. The format is ADME, organism-based, Canis lupus familiaris. The settings on record: in vivo. In short, it runs like this:
as §2

Series [20] can be described thus: Clearance in rat at 2 mg/kg, iv. The series is classed as ADME, organism-based. Particulars: in vivo. The gist of the method:
as §2

Series [21] in a line: Oral bioavailability in dog at 3 mg/kg. The settings on record: in vivo. The series is classed as ADME, organism-based, Canis lupus familiaris. The gist of the method:
(§4)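 Oral dosing in dogs at 3 mg/kg as the free base in 20% Vitamin E TPGS in water (n = 2). AUC, Tmax, Cmax and oral bioavailability were determined from plasma.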

A short description of series [22]: Volume of distribution at steady state in rat at 2 mg/kg, iv. The format is ADME, organism-based. The settings on record: in vivo, read-out: Vdss. In short, it runs like this: as §2
The nature of series [23]: Plasma protein binding in human. The format is ADME, cell-free. The settings on record: read-out: PPB (converted).
Series [24] can be described thus: AUC in dog at 3 mg/kg, po. The series is classed as ADME, organism-based, Canis lupus familiaris. The settings on record: in vivo.
The species named for series [25] is Rattus norvegicus. In words: Ex vivo receptor occupancy at human OX2R expressed in transgenic rat at plasma concentration of 1 uM. The series is classed as functional.
Series [26] can be described thus: Half life in rat at 2 mg/kg, iv. The format is ADME, organism-based. The settings on record: in vivo. In short, it runs like this:
as §2

Series [27] is described as follows: Volume of distribution at steady state in dog at 0.125 mg/kg, iv. The series is classed as ADME, organism-based, Canis lupus familiaris. Particulars: in vivo, read-out: Vdss. The gist of the method:
as §2

Series [28] in a line: Cmax in dog at 3 mg/kg, po. Particulars: in vivo. Further details: dose 3 mg/kg, route oral. The series is classed as ADME, organism-based, Canis lupus familiaris. The gist of the method: as §4
Series [29] is described as follows: AUC in rat at 10 mg/kg, po. The format is ADME, organism-based. The settings on record: in vivo.
Series [30] is described as follows: Plasma protein binding in dog. The format is ADME, cell-free, Canis lupus familiaris. The settings on record: read-out: PPB (converted).
Series [31] is described as follows: Plasma protein binding in rat. Particulars: read-out: PPB (converted). The series is classed as ADME, cell-free.
Series [32] can be described thus: Tmax in rat at 10 mg/kg, po. The series is classed as ADME, organism-based. The settings on record: in vivo. The gist of the method: as §3
Series [33] can be described thus: Tmax in dog at 3 mg/kg, po. The series is classed as ADME, organism-based, Canis lupus familiaris. Particulars: in vivo. The gist of the method:
as §4

pIC50, pKi: −log10 of the molar value. Active and inactive are the calls of the source. The calls are words filed in the database; no cut-off is given here.

Regarding `COc1ncc(C(F)(F)F)c(N2CC[C@@H](C)N(C(=O)c3ccccc3-n3nccn3)CC2)n1`, the Ratio IC50 in series [1] is 7. In series [2], the pIC50 – broadly, −log10 of the IC50, conventionally taken in molar units – is 6.61.
As to `C[C@@H]1CCN(c2ncc3cc(F)ccc3n2)CCN1C(=O)c1ccccc1-n1nccn1`, the AUC – broadly, concentration integrated over time – in series [3] came out at 4.5 µM·h. In addition, in series [4], the Tmax (commonly the time from dosing to the highest level) was 1.3 h. The molecule further registered an Activity in series [5] of 90%. The result in series [6], in [9] and in series [10] was Active. Moreover, the clearance (in general, a measure of how efficiently the substance is removed, as volume per time) in [7] turned out to be 3 mL/min/kg. Besides, the Cmax (in general, the peak of the concentration-time curve) in series [8] was determined as 2000 nM.
As to `Cc1ncc(C(F)(F)F)c(N2CC[C@@H](C)N(C(=O)c3ccccc3-n3nccn3)CC2)n1`, the results for the pKi in series [11] and in series [13] were 5.38 and 7.51, respectively. Besides, the pIC50 in [2] and in [12] was 7.06 throughout.
Regarding `COc1nc(N2CC[C@@H](C)N(C(=O)c3cc(C)ccc3-n3nccn3)CC2)ncc1C`, the figures for the pKi in series [11] and in [13] were 7.85 and 9.22, respectively. Further, the pIC50 in series [2] and in [12] was 7.51 in each case.
Regarding `Cc1nc(N2CC[C@@H](C)N(C(=O)c3ccccc3-n3nccn3)CC2)ncc1C(F)(F)F`, in [11], the pKi (commonly the Ki on a negative log10 scale, so that one unit is a factor of ten) was 7.96. For the same molecule, the pIC50 in series [2] and in series [12] was 7.72 in each case. In addition, in series [7], the clearance came to 5 mL/min/kg.
For `Cc1ccc(-n2nccn2)c(C(=O)N2CCN(c3ncc(Cl)c(C)n3)CC[C@H]2C)c1`, the pKi in series [11] was 8.21. In addition, the pIC50 in [2] and in [12] was 7.70 throughout. The molecule further yielded a clearance in series [7] of 9 mL/min/kg.
Take `Cc1cnc(Cl)nc1N1CC[C@@H](C)N(C(=O)c2ccccc2-n2nccn2)CC1`: the pKi was 6.12 in series [11] and 8.59 in series [13]. In series [2], the pIC50 was 7.38.
As for `C[C@@H]1CCN(c2nc(Cl)ncc2C(F)(F)F)CCN1C(=O)c1ccccc1-n1nccn1`, in series [11], the pKi is 5.96. Also, the pIC50 in series [2] and in series [12] was 7.14 each time.
In the case of `COc1nc(N2CC[C@@H](C)N(C(=O)c3cc(C)ccc3-n3nccn3)CC2)ncc1C(F)(F)F`, the AUC in series [3] is 5.5 µM·h; in series [24], 9.9 µM·h; in series [29], 0.6 µM·h. The same molecule gave a pKi in series [11] of 8.82. Besides, the figures for the bioavailability in [14], in series [16] and in series [21] were 19%, 8% and 23%, respectively. Further, the Cmax in series [15] turned out to be 200 nM; in [8], 2500 nM; in series [28], 2300 nM. Further, the pIC50 in [2] and in series [12] was 7.57 each time. Besides, in [17], the Papp (as a rule, the rate of passage across a membrane or cell layer, normalised by area and donor concentration) is 28 ×10⁻⁶ cm/s. Besides, the logD (usually the decadic logarithm of the distribution of all forms, ionised or not, between an organic phase and buffer at a given pH) in [18] stood at 3.4. Further, the Tmax amounted to 0.8 h in series [4], 3 h in series [32] and 0.6 h in [33]. Further, the half-life (as a rule, how long it takes for the measured level to halve) in series [19] was 2.4 h; in [26] it was 1.1 h. For the same molecule, the results for the clearance in series [20] and in [7] were 37 mL/min/kg and 3 mL/min/kg, respectively. Besides, the results for the Vd in series [22] and in series [27] were 2.5 L/kg and 0.4 L/kg, respectively. The fraction unbound is 0.04 in [23], 0.005 in [30] and 0.05 in [31]. In addition, the result in series [6], in series [9] and in series [10] was Active. In series [25], this molecule showed an Activity of 83%.
